Measurements reported in ChEMBL document CHEMBL4266033, “Neolymphostin A Is a Covalent Phosphoinositide 3-Kinase (PI3K)/Mammalian Target of Rapamycin (mTOR) Dual Inhibitor That Employs an Unusual Electrophilic Vinylogous Ester” (J Med Chem, 2018).
Activity calls are given as the source filed them. The calls are words filed in the database; no cut-off is given here.

Key:
[1] = target: Mitogen-activated protein kinase 8 (Homo sapiens) (UniProt P45983); test: Binding affinity to human JNK1 at 1 uM after 1 hr by KINOMEscan assay
[2] = target: Phosphatidylinositol 4,5-bisphosphate 3-kinase catalytic subunit alpha isoform (Homo sapiens, UniProt P42336); test: Binding affinity to human PI3Kalpha diluted 30 fold and equilibrate for 6 hrs by scan-kinetic platform assay
Outline: (§1)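 scanKINETIC format on PI3Kα and PI3Kγ. […] Arm C: equilibrated 1 h. Arm B: equilibrated 1 h, diluted 30-fold, then re-equilibrated. Arm D: diluted immediately, then equilibrated. Kd compared with and without the dilution step to judge reversibility.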

[3] = target: Phosphatidylinositol 4,5-bisphosphate 3-kinase catalytic subunit gamma isoform (Homo sapiens, UniProt P48736); test: Binding affinity to human PI3Kgamma equilibrate for 1 hr followed by 30 fold dilution and re-equilibrate for 5 hrs by scan-kinetic platform assay; outline: as §1
Phosphatidylinositol 4,5-bisphosphate 3-kinase catalytic subunit gamma isoform, sequence (P48736 whole entry, canonical isoform): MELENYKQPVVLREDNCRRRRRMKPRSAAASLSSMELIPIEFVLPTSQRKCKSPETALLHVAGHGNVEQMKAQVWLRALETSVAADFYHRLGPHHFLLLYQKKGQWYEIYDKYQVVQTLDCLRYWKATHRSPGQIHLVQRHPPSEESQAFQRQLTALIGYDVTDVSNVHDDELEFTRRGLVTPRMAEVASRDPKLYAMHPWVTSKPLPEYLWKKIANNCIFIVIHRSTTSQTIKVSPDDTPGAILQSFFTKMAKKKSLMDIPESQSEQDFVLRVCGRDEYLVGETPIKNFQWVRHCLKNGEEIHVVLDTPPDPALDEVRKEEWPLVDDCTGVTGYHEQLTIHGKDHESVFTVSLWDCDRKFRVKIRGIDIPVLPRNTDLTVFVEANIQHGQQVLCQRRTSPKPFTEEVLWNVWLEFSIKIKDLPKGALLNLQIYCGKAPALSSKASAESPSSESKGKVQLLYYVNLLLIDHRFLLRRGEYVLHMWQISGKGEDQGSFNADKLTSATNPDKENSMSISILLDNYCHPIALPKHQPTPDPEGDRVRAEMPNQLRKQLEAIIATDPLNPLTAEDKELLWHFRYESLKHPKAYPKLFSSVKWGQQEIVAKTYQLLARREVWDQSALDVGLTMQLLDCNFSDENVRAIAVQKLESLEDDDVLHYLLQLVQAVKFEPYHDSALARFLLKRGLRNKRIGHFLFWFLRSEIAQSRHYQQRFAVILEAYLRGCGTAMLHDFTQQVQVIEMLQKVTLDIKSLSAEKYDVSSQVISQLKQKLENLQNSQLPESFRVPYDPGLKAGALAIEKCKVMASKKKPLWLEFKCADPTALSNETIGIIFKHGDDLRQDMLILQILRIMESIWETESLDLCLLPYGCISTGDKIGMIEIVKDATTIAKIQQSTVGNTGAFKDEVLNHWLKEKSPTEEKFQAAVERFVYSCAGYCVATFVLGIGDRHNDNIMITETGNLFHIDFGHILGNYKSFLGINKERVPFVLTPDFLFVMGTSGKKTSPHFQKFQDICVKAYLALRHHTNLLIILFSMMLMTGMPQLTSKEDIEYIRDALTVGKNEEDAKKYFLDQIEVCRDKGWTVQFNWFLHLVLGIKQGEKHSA

Phosphatidylinositol 4,5-bisphosphate 3-kinase catalytic subunit alpha isoform, sequence (P42336 whole entry, canonical isoform): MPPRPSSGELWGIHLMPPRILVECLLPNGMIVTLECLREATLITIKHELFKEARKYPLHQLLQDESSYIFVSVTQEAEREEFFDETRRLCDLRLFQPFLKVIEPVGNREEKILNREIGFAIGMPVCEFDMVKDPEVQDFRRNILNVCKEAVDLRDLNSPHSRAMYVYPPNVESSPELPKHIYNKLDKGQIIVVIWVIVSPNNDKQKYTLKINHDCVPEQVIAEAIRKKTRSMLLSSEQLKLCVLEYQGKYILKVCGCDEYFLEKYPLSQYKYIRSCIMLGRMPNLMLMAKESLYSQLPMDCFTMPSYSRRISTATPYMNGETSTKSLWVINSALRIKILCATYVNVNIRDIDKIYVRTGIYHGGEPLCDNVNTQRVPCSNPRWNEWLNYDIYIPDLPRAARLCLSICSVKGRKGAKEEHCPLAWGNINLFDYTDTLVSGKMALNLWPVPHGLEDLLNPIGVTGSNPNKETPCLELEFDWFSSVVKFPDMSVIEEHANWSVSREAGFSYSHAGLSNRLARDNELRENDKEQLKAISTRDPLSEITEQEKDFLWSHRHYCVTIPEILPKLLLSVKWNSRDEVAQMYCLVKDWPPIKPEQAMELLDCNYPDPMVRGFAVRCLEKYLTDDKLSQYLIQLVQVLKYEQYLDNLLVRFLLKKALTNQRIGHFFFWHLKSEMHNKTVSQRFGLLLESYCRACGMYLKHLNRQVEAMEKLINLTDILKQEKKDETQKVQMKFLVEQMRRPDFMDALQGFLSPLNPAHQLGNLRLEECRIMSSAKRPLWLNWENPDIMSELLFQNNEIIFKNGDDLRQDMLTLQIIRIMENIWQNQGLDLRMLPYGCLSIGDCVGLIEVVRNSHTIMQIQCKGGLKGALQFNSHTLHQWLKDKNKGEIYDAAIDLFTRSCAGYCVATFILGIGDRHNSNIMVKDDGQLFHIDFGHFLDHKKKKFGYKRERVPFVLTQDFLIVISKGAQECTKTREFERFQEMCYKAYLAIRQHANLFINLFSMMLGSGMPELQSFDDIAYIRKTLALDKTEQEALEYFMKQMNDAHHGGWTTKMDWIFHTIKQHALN
Mitogen-activated protein kinase 8 (Homo sapiens), sequence (P45983 whole entry, canonical isoform): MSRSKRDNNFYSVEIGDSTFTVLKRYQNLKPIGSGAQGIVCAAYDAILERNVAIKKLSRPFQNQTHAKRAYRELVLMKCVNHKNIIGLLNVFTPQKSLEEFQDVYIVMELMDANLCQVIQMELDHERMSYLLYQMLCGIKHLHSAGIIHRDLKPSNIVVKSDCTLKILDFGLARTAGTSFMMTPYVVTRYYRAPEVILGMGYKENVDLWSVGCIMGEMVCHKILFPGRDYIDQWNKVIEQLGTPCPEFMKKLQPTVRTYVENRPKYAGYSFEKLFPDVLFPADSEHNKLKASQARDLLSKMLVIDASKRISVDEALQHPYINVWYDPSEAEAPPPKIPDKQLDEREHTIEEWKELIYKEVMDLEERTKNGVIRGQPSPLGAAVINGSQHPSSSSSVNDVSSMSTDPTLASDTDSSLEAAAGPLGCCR

- Activity [1]: Active
- Kd [2]: 0.018 to 0.02 µM
- Kd [3]: 0.0044 to 0.0073 µM
SMILES: CO/C=C/C(=O)c1cc2c3c(c(N)cc(NC(=O)C(C)C)c3n1)N=C2
